An excerpt weighted towards active compounds, which were near 0.79% of everything screened.
hIAP block: blocks human intestinal alkaline phosphatase; AID 2544; P09923; inhibition, % at 10 µM; purified IAP, CDP-Star luminescence, 30 min; actives 0.12% (n = 330,000);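 active = inhibition reaching a set limit with compound at 10 µM in the primary screen, cut at about 35% in these data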;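 also: plate controls were DMSO wells with enzyme for no effect and no-enzyme buffer wells for full effect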
Target sequence (P09923 whole entry, looked up): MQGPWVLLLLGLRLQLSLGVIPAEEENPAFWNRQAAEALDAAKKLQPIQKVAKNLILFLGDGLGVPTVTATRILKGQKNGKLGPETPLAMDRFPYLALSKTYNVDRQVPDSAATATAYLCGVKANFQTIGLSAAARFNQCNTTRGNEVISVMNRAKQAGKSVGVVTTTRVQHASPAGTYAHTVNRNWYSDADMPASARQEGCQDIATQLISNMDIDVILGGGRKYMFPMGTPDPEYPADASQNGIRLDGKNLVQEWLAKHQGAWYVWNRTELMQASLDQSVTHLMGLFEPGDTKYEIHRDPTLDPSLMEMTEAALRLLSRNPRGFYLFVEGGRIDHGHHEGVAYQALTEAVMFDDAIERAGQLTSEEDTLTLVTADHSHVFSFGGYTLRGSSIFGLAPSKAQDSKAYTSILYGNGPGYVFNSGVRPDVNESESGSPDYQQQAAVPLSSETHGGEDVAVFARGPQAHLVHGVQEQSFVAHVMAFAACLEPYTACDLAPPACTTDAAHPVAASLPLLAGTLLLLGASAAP
bIAP activator: intestinal alkaline phosphatase (bovine) activation | actives 0.17% (n = 200,000) | AID 1016 | activation factor at 20 µM | purified bovine IAP, CDP-star luminescence, 30 min; active compounds read high; fold of DMSO-control signal, blank-subtracted;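 active = activation factor of 2 or more at 20 µM, a signal rise over negative controls twice the positive control's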
mIAP inh: mouse IAP inhibition. purified mouse IAP, CDP-Star luminescence, 30 min. inhibition, % at 10 µM. actives 0.2% (n = 330,000);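 active = inhibition of at least 40% at 10 µM in the primary screen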;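 also: plate controls were DMSO with enzyme for no effect and no enzyme wells for full effect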
bIAP inhibitor: intestinal alkaline phosphatase (bovine) inhibition; purified bovine IAP, CDP-star luminescence, 30 min; inhibition, % at 20 µM; 190,000 tested, under 10 active; AID 1019;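 active = over 50% inhibition of intestinal alkaline phosphatase at 20 µM in the single-dose screen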
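Assay system: bovine IAP enzyme; medium: DEA buffer 100 mM, pH 9.8, with MgCl2 1.0 mM, ZnCl2 0.02 mM; doses: 20 µM single dose; incubation: enzyme reaction for 30 min at room temperature; detection: CDP-star luminescence signal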
mIAP act: increases mouse intestinal alkaline phosphatase activity; muIAP, CDP-Star luminescence, 30 min; active compounds read high; 1 = vehicle-only enzyme signal, 0 = enzyme-free wells; activation factor at 10 µM; actives 0.24% (n = 330,000);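 active = activation factor of at least 2 at 20 µM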
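Assay system: mouse IAP enzyme; reagent: chemiluminescent substrate CDP-Star; dosing: test compounds delivered from DMSO solution; schedule: 30 min at room temperature; measured by: luminescence from enzymatic CDP-Star hydrolysis; controls: DMSO-only wells and no-enzyme negative control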
hIAP act: increases human intestinal alkaline phosphatase activity; P09923; purified human IAP, CDP-Star luminescence, 30 min; active compounds read high; 1 = vehicle-only enzyme, 0 = enzyme-free background; activation factor at 10 µM; actives 0.16% (n = 330,000);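 active = activation factor of the enzyme at least 2-fold when tested at 20 µM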
hIAP act conf: human IAP activation confirmation; actives 10% (n = 880); activation (%Activity, negative = activation), % at 8.3 µM; shares compounds with hIAP act; purified IAP, CDP-Star luminescence, 30 min; active compounds read low; AID 434926;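 active = at least twofold enzyme activation in any of six single-dose repeats, which the averaged readout prints as negative percent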
Numbers without * were called inactive; i = inactive; / = no result shown.

SMILES | hIAP block | bIAP activator | mIAP inh | bIAP inhibitor | mIAP act | hIAP act | hIAP act conf
COc1cccc(NC(=O)CN(C)C(=O)c2ccc(COc3ccccc3)o2)c1 | -8 | / | -4 | / | 1 | 1.1 | /
CCCn1c(/C=C/c2ccccc2)nc2ccccc21 | -214 | 0.8 | 4 | 21 | 0.96 | 3.1* | 37
O=C(NCC1CCCCC1)c1ccc(F)cc1Cl | 45* | / | -4 | / | 1 | 0.55 | 27
Cc1ccc(NC(=O)CCS(=O)(=O)c2cc3c(cc2Cl)NC(=O)CO3)cc1 | 37* | / | 3 | / | 0.97 | 0.63 | -42
C[C@@H]1O[C@@H](Oc2c(-c3ccc(O)c(O)c3)oc3cc(O)cc(O)c3c2=O)[C@H](O)[C@H](O)[C@H]1O | 36* | / | 37 | / | 0.63 | 0.64 | 1
S=c1[nH]nc(-c2ccco2)n1-c1ccccc1Cl | 8 | 1 | -16 | 3 | 1.2 | 0.92 | /
COc1ccccc1N1CCN(S(=O)(=O)c2ccccc2F)CC1 | 11 | 1 | 8 | 1 | 0.92 | 0.89 | /
Cc1occc1-c1nnc(SCc2nc3ccccc3c(=O)n2CC#N)n1C | 8 | 0.9 | 5 | 6 | 0.95 | 0.92 | /
Cc1ccc(O)c(-c2cc(C(=O)NCc3ccc4c(c3)OCO4)[nH]n2)c1 | -106 | 0.9 | -31 | 6 | 1.3 | 2.1* | 20
O=C(Nc1cccc(-c2cccc(F)c2)c1)C1CCN(C2CCOCC2)CC1 | -185 | / | -94 | / | 1.9 | 2.9* | 2
CS(=O)(=O)c1ccc(Cl)c(NC(=O)Cc2c(Cl)cccc2Cl)c1 | -10 | 0.9 | 0 | 12 | 1 | 1.1 | /
Nc1cc(Nc2ccccc2)ccn1 | 38* | / | 4 | / | 0.96 | 0.62 | 8
CC1CCCN(S(=O)(=O)c2ccc3c(c2)CCN3C(=O)C2CCC2)C1 (stereo not drawn) | i | 1 | 3 | 0 | 0.97 | 50* | 0
CCCC(=O)Nc1ccc(Cc2ccc(NC(=O)CCC)c(C(=O)O)c2)cc1C(=O)O | 4 | 1 | 0 | 1 | 1 | 0.96 | /
CN(Cc1ccccc1)C(=O)c1[nH]cnc1C(=O)NCc1ccccc1 | -23 | / | 6 | / | 0.94 | 1.2 | /
CSCCC(NS(=O)(=O)c1ccc(C)cc1)C(=O)NNC(=O)c1csc(N2CCOCC2)n1 (stereo not drawn) | -103 | / | 32 | / | 0.68 | 2* | 48
CC(=O)N/N=C/c1cc(C(C)C)cc(/C=N/NC(C)=O)c1O | -154 | 1.4 | 11 | -43 | 0.89 | 2.5* | -11
Cc1ccc(S(=O)(=O)NCCC(c2ccc(F)cc2)c2ccco2)cc1 (stereo not drawn) | -8 | 0.9 | -38 | 12 | 1.4 | 1.1 | /
Cc1cccc(OCC(=O)Nc2cccc(O)c2)c1 | -117 | 0.9 | -7 | 12 | 1.1 | 2.2* | -25
O=C(NCCC(=O)N1CCN(S(=O)(=O)c2ccccc2)CC1)c1ccc(Br)cc1 | -19 | / | -1 | / | 1 | 1.2 | /
O=C(Nc1ccccc1)N1CCN(c2nc(-c3ccccc3)ns2)CC1 | 9 | / | -15 | / | 1.1 | 0.91 | /
C[C@@H]1CN([C@H](C)CO)C(=O)c2cc(NC(=O)C3CCCCC3)ccc2O[C@@H]1CN(C)Cc1ccc(C(F)(F)F)cc1 | 10 | / | -7 | / | 1.1 | 0.9 | /
CC1=NNC(=O)C1CC(=O)N/N=C/C(C)=C/c1ccccc1 (stereo not drawn) | 3 | 1 | -2 | 2 | 1 | 0.97 | /
C#CCOCCOCCOCCNc1nc(N2CCN(C(=O)[C@H]([C@@H](C)CC)n3cc([C@@H](N)Cc4ccc(O)cc4)nn3)CC2)nc(N2CCN(C(=O)[C@H](Cc3cc4ccccc4[nH]3)n3cc([C@@H](N)C(C)CC)nn3)CC2)n1 (stereo partly drawn) | 20 | 1.6 | -39 | -59 | 1.4 | 0.8 | /
CCOC(=O)c1c(C)[nH]c(C(=O)N/N=C/c2cc([N+](=O)[O-])ccc2O)c1C | -108 | / | 39 | / | 0.61 | 2.1* | 30
CCCC(CCC)C(=O)NCCN1CCOCC1 | 39* | 1 | 1 | 3 | 0.99 | 0.61 | -35
Cc1ccc(C)c(NS(=O)(=O)c2cc(C(=O)NCC3CCCO3)ccc2C)c1 (stereo not drawn) | -14 | / | 4 | / | 0.96 | 1.1 | /
CCc1ccccc1NC(=O)Nc1ccc(F)cc1 | -10 | 0.9 | -22 | 12 | 1.2 | 1.1 | /
CCCCCCCn1c(=N)n(CC(=O)c2ccco2)c2ccccc21 | 37* | 1 | 6 | 1 | 0.94 | 0.63 | -50*
CCc1c(C(=O)NNC(=S)NCCc2ccccc2)csc1C | -113 | 1 | 5 | -1 | 0.95 | 2.1* | -26

Assay outcomes as filed in PubChem BioAssay.
